Data from the M2OR odorant receptor database.

Assays:
Conditions in all cases: stereoisomer not certain
UniProt L7MU75 = biological target: T1, UniProt L7MU75
T1 sequence (whole entry): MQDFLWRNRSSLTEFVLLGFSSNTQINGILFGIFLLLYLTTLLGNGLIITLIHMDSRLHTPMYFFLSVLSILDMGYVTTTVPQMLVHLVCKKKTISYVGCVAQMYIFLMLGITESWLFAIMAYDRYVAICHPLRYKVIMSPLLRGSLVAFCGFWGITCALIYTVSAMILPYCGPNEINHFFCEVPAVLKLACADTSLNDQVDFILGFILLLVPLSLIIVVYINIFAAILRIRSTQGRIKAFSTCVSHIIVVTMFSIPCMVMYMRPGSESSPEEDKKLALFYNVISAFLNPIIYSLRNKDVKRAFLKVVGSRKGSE
Summary of the method: (§1)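 Values were gathered from published papers (main text and supplementary material), with extra details requested from the original authors when needed, and checked for typos and inconsistencies. Each receptor–molecule pair is called responsive (active) if the original authors judged the measured signal statistically different from baseline, and non-responsive (inactive) otherwise. Assay methods varied by source, often transient mammalian cell-line luciferase assays. Recorded details include cell line, G-protein, co-transfected protein and tags.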

UniProt L7N210 = biological target: T2, UniProt L7N210
T2 sequence (whole entry): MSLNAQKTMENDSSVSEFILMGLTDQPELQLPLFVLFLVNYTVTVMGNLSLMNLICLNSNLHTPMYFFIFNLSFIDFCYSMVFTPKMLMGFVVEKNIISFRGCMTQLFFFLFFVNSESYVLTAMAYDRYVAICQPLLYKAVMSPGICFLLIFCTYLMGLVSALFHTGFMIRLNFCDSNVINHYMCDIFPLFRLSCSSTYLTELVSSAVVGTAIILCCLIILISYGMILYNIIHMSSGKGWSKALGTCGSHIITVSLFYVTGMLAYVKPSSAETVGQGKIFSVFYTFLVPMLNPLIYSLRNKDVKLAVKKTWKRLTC
Summary of the method: as §1

UniProt Q3KPB0 = biological target: T3, UniProt Q3KPB0
T3 sequence (whole entry): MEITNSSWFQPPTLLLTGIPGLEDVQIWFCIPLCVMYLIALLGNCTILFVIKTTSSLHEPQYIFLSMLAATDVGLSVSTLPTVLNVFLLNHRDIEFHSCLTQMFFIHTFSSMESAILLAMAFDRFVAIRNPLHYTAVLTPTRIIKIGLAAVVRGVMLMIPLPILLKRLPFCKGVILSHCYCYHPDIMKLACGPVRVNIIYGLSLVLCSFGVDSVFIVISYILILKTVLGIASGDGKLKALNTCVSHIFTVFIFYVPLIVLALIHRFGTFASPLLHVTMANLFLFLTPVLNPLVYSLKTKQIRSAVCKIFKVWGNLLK
Summary of the method: as §1

UniProt Q3U0P3 = biological target: T4, UniProt Q3U0P3
T4 sequence (whole entry): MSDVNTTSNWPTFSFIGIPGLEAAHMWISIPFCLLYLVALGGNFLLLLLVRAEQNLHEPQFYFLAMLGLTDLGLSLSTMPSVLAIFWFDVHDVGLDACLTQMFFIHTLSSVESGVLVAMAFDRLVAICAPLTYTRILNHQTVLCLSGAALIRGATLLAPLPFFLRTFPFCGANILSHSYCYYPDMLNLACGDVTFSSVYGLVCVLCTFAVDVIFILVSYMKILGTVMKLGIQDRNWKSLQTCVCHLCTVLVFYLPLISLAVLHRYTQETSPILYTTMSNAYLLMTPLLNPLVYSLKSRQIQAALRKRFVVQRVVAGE
Summary of the method: as §1

UniProt Q7TQU8 = biological target: T5, UniProt Q7TQU8
T5 sequence (whole entry): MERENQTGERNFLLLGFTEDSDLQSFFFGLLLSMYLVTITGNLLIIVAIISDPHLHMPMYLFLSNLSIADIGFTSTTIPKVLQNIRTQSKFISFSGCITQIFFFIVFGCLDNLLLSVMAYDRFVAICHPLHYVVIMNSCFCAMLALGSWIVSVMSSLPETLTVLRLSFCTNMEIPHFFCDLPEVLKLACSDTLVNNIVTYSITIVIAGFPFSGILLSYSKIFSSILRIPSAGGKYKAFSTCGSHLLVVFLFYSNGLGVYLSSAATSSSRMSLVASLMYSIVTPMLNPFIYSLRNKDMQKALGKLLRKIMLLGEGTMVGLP
Summary of the method: as §1

UniProt Q7TR79 = biological target: T6, UniProt Q7TR79
T6 sequence (whole entry): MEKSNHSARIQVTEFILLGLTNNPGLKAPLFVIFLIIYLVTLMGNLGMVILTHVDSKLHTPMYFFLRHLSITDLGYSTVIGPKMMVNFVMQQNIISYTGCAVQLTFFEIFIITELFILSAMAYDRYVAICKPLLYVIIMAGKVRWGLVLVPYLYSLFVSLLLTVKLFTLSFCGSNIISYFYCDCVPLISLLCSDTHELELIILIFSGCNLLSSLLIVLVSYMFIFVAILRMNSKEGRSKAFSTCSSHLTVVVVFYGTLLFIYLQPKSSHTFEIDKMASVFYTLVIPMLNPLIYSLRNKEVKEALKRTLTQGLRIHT
Summary of the method: as §1

Row | SMILES | odorant receptor agonist call (UniProt L7MU75) | odorant receptor agonist call (UniProt L7N210) | odorant receptor agonist call (UniProt Q3KPB0) | odorant receptor agonist call (UniProt Q3U0P3) | odorant receptor agonist call (UniProt Q7TQU8) | odorant receptor agonist call (UniProt Q7TR79)
1 | CC=Cc1ccc(OC)cc1 | inactive | inactive | inactive | inactive | inactive | inactive
2 | CCCCCCCCOC=O | inactive | inactive | inactive | inactive | inactive | inactive
3 | CC(=O)OCCc1ccccc1 | inactive | active | inactive | inactive | inactive | inactive
4 | O=C(O)C1CCC1 | inactive | inactive | inactive | inactive | inactive | inactive
5 | c1ccc2ncccc2c1 | active | active | inactive | inactive | inactive | inactive
6 | COc1nccnc1C | active | inactive | inactive | inactive | inactive | inactive
7 | CCCCCCCCCCCO | inactive | inactive | inactive | inactive | inactive | inactive
8 | OCC=Cc1ccccc1 | inactive | active | inactive | inactive | inactive | inactive
9 | CC=C(C)C=O | inactive | inactive | inactive | inactive | inactive | inactive
10 | CCCC(C)C(=O)OCC (configuration not stated) | inactive | inactive | inactive | inactive | inactive | inactive
11 | CCCCCCCCC=CC=O | inactive | inactive | inactive | inactive | inactive | inactive
12 | CSSSC | inactive | inactive | inactive | inactive | inactive | inactive
